Laboratory results: publication PMC4055946 (Nuclear medicine and biology, 2014)

Tests used:
[1] = Rat whole body biodistribution of radioactivity after intravenous injection; format: in vivo; details: female CD rats, i.v., N = 3; for Tissue biodistribution, Bone, avg: femur in its entirety
In short: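 Female CD rats (N = 6) under light isoflurane got carbon-11 labeled test compound (1.85-4.44 MBq in 5% ethanol/saline) by tail vein. At 5 and 40 min, groups of 3 were anesthetized and killed by decapitation, and tissues were removed. Samples were weighed and counted for carbon-11, and uptake was expressed as % injected dose/g.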

cathepsin K = molecular target: T1, cathepsin K (Rattus norvegicus, UniProt O35186); experiment: MicroPET imaging of bone uptake and blocking in rat; details: for radioactivity in actively growing bone regions relative to non-target regions such as muscle: normal rat, microPET, 0-60 min, i.v.
T1 sequence (O35186 115-329): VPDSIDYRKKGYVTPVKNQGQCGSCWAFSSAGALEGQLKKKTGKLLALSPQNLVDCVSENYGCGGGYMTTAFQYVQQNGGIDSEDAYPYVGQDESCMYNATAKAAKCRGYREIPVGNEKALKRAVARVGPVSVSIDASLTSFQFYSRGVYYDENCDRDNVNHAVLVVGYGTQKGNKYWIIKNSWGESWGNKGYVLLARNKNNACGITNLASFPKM

SMILES: [11CH3]Oc1ccc(CCNC(=O)c2cnc(C#N)nc2NC2CCCCC2)cc1 [[^11C]1, 2-cyano-4-(cyclohexylamino)-N-(4-[^11C]methoxyphenethyl)-pyrimidine-5-carboxamide]
- Tissue biodistribution, Adrenal, avg ([1]; 5 min): 3.57 % injected dose/g
- Tissue biodistribution, Blood, avg ([1]; 5 min): 0.24 % injected dose/g
- Tissue biodistribution, Brain, avg ([1]; 5 min): 0.43 % injected dose/g
- Tissue biodistribution, Heart, avg ([1]; 5 min): 1.23 % injected dose/g
- Tissue biodistribution, Kidney, avg ([1]; 5 min): 2.03 % injected dose/g
- Tissue biodistribution, Liver, avg ([1]; 5 min): 3.02 % injected dose/g
- Tissue biodistribution, Lung, avg ([1]; 5 min): 0.68 % injected dose/g
- Tissue biodistribution, Muscle, avg ([1]; 5 min): 0.11 % injected dose/g
- Tissue biodistribution, Pancreas, avg ([1]; 5 min): 1.68 % injected dose/g
- Tissue biodistribution, Spleen, avg ([1]; 5 min): 1.03 % injected dose/g
- Tissue biodistribution, Bone, avg ([1]; 5 min): 0.26 % injected dose/g
- Tissue biodistribution, Adrenal, avg ([1]; 40 min): 0.51 % injected dose/g
- Tissue biodistribution, Blood, avg ([1]; 40 min): 0.11 % injected dose/g
- Tissue biodistribution, Brain, avg ([1]; 40 min): 0.11 % injected dose/g
- Tissue biodistribution, Heart, avg ([1]; 40 min): 0.19 % injected dose/g
- Tissue biodistribution, Kidney, avg ([1]; 40 min): 0.41 % injected dose/g
- Tissue biodistribution, Liver, avg ([1]; 40 min): 0.68 % injected dose/g
- Tissue biodistribution, Lung, avg ([1]; 40 min): 0.16 % injected dose/g
- Tissue biodistribution, Muscle, avg ([1]; 40 min): 0.11 % injected dose/g
- Tissue biodistribution, Pancreas, avg ([1]; 40 min): 0.56 % injected dose/g
- Tissue biodistribution, Spleen, avg ([1]; 40 min): 0.22 % injected dose/g
- Tissue biodistribution, Bone, avg ([1]; 40 min): 0.14 % injected dose/g
- radioactivity in actively growing bone regions relative to non-target regions such as muscle (cathepsin K): 2 to 3 times

SMILES: CC(C)(C)CNc1nc(C#N)ncc1C(=O)NCCc1ccc(O[11CH3])cc1 [[^11C]2, 2-cyano-N-(4-[^11C]methoxyphenethyl)-4-(neopentylamino)pyrimidine-5-carboxamide]
- radioactivity in actively growing bone regions relative to non-target regions such as muscle (cathepsin K): 2 to 3 times
- bone uptake of radioactivity after blocking dose of unlabeled ligand (cathepsin K; rat microPET, 2 mg/kg unlabeled 2 ten minutes prior to the radioligand): reduction of bone uptake of radioactivity to essentially levels equivalent to background in non-target tissues
